Key:
DU-145 = experiment: Cytotoxicity against human DU145 cells after 48 hrs by SRB assay; format: functional, cell-based; conditions: Homo sapiens, DU-145, 48 h; for GI50: read-out: GI50; for CC50: read-out: LC50 (the source's name)
Outline: (§1)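 Cells grown in RPMI 1640 with 10% FBS and penicillin/streptomycin at 37 °C and 5% CO₂, trypsinized, then seeded at 5 × 10³/well. After 18 h drug-free attachment, samples in DMSO/EtOH/PBS (0.5:0.5:99) were added for 48 h continuous exposure. Cells were fixed with cold TCA (1 h, 4 °C) and stained with SRB (10 min). Tris-solubilized stain read at 490 nm. Triplicate wells, mean ± SD; GI₅₀ derived.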

[1] = Cytotoxicity against human IGROV cells after 48 hrs by SRB assay; format: functional; conditions: for CC50: read-out: LC50 (the source's name); outline: as §1
[2] = Cytotoxicity against human IGROV-ET cells after 48 hrs by SRB assay; format: functional; conditions: for CC50: read-out: LC50 (the source's name); outline: as §1
SK-BR-3 = experiment: Cytotoxicity against human SKBR3 cells after 48 hrs by SRB assay; format: functional; conditions: SK-BR-3, 48 h; for CC50: read-out: LC50 (the source's name); outline: as §1
SK-MEL-28 = experiment: Cytotoxicity against human SK-MEL-28 cells after 48 hrs by SRB assay; format: functional, cell-based; conditions: Homo sapiens, SK-MEL-28, 48 h; for CC50: read-out: LC50 (the source's name); outline: as §1
A549 = experiment: Cytotoxicity against human A549 cells after 48 hrs by SRB assay; format: functional, cell-based; conditions: Homo sapiens, A549, 48 h; for GI50: read-out: GI50; outline: as §1
K562 = experiment: Cytotoxicity against human K562 cells after 48 hrs by SRB assay; format: functional; conditions: K562, 48 h; for CC50: read-out: LC50 (the source's name); outline: as §1
PANC-1 = experiment: Cytotoxicity against human PANC1 cells after 48 hrs by SRB assay; format: functional; conditions: PANC-1, 48 h; for CC50: read-out: LC50 (the source's name); outline: as §1
HT-29 = experiment: Cytotoxicity against human HT29 cells after 48 hrs by SRB assay; format: functional, cell-based; conditions: Homo sapiens, HT-29, 48 h; for CC50: read-out: LC50 (the source's name); outline: as §1
LoVo [3] = experiment: Cytotoxicity against human LoVo cells after 48 hrs by SRB assay; format: functional; conditions: for CC50: read-out: LC50 (the source's name)
LoVo [4] = experiment: Cytotoxicity against human doxorubicin resistant LoVo cells after 48 hrs by SRB assay; format: functional; conditions: for CC50: read-out: LC50 (the source's name); outline: as §1
HeLa = experiment: Cytotoxicity against human HeLa cells after 48 hrs by SRB assay; format: functional; conditions: for CC50: read-out: LC50 (the source's name); outline: as §1
[5] = Cytotoxicity against human HeLa-APL cells after 48 hrs by SRB assay; format: functional; outline: as §1

SMILES	TGI (DU-145) [µM]	GI50 (DU-145) [µM]	CC50 (DU-145) [µM]	CC50 [1] [µM]	CC50 [2] [µM]	CC50 (SK-BR-3) [µM]	GI50 (SK-MEL-28; read-out: GI50) [µM]	CC50 (SK-MEL-28) [µM]	LC50 (A549) [µM]	CC50 (K562) [µM]	CC50 (PANC-1) [µM]	CC50 (HT-29) [µM]	GI50 (LoVo [3]) [µM]	TGI (LoVo [3]) [µM]	CC50 (LoVo [3]) [µM]	GI50 (LoVo [4]) [µM]	TGI (LoVo [4]) [µM]	CC50 (LoVo [4]) [µM]	CC50 (HeLa) [µM]	LC50 (concentration giving 50% net cell kill) [5] [µM]	also measured
C/C=C1\NC(=O)[C@H](Cc2cccs2)NC(=O)[C@@H](C(C)C)NC(=O)[C@@H]([C@H](C)CC)NC(=O)[C@H](NC(=O)[C@H](NC(=O)[C@H](CCCN)NC(=O)[C@H]2CCCN2C(=O)[C@H](NC(=O)[C@@H](NC(=O)[C@@H](NC(=O)[C@H](NC(=O)CC[C@@H](C)CC)C(C)C)[C@@H](C)O)C(C)C)C(C)C)[C@H](C)CC)[C@H](C)OC(=O)[C@H](C(C)C)NC1=O	1.21	1.38	1.07	0.676	0.505	0.11	1.58	1.29	1.21	2.69	2.01	0.657	0.751	1.19	1.93	0.39	0.391	0.393	1.07	1.13	GI50 [2]: 0.855 µM; GI50 ([2]; read-out: GI50): 1.71 µM; TGI (SK-MEL-28): 1.43 µM; TGI (A549): 1.45 µM; GI50 (A549): 1.76 µM; GI50 (K562): 4.92 µM; TGI (K562): 4.29 µM; GI50 (HT-29): 1.29 µM; TGI (HT-29): 1.02 µM; GI50 (HeLa): 1.59 µM; TGI (HeLa): 1.29 µM; GI50 [5]: 1.77 µM; TGI [5]: 1.42 µM
C/C=C1\NC(=O)[C@@H]2C[C@@H]3CCCC[C@@H]3N2C(=O)[C@@H](C(C)C)NC(=O)[C@@H]([C@H](C)CC)NC(=O)[C@H](NC(=O)[C@H](NC(=O)[C@H](CCCN)NC(=O)[C@H]2CCCN2C(=O)[C@H](NC(=O)[C@@H](NC(=O)[C@@H](NC(=O)[C@H](NC(=O)CC[C@@H](C)CC)C(C)C)[C@@H](C)O)C(C)C)C(C)C)[C@H](C)CC)[C@H](C)OC(=O)[C@H](C(C)C)NC1=O	1.25	1.46	1.07	0.582	0.507	0.138	1.15	1.12	1.07	2.67	2	0.677	1.21	1.92	2.42	0.358	0.433	0.527	1.05	1	GI50 [1]: 0.871 µM; GI50 ([1]; read-out: GI50): 1.82 µM; GI50 [2]: 0.827 µM; GI50 ([2]; read-out: GI50): 1.59 µM; TGI (SK-BR-3): 0.887 µM; GI50 (SK-BR-3; read-out: GI50): 0.7 µM; TGI (SK-MEL-28): 1.14 µM; TGI (A549): 1.25 µM; GI50 (A549): 1.46 µM; GI50 (K562): 4.75 µM; TGI (K562): 4.04 µM; GI50 (PANC-1): 2.58 µM; TGI (PANC-1): 3.67 µM; GI50 (HeLa): 1.56 µM; TGI (HeLa): 1.27 µM; GI50 [5]: 1.26 µM; TGI [5]: 1.12 µM
C/C=C1\NC(=O)[C@H](Cc2ccccc2)NC(=O)[C@@H](C(C)C)NC(=O)[C@@H]([C@H](C)CC)NC(=O)[C@H](NC(=O)[C@H](NC(=O)[C@H](CCCNC(=O)CCOCCOCCNC(=O)OCC2c3ccccc3-c3ccccc32)NC(=O)[C@H]2CCCN2C(=O)[C@H](NC(=O)[C@@H](NC(=O)[C@@H](NC(=O)[C@H](NC(=O)CCCC(C)C)C(C)C)[C@@H](C)O)C(C)C)C(C)C)[C@H](C)CC)[C@H](C)OC(=O)[C@H](C(C)C)NC1=O	0.0157	0.0164	0.557	0.404	0.216	0.392	0.0684	0.0103	0.032	0.0154	0.141	0.263	0.0443	0.0617	0.0432	0.199	0.179	0.238	0.767	0.528	GI50 [1]: 0.0799 µM; GI50 ([1]; read-out: GI50): 0.0361 µM; GI50 (SK-BR-3): 0.0534 µM; GI50 (SK-BR-3; read-out: GI50): 0.0396 µM; GI50 (SK-MEL-28): 0.84 µM; GI50 (HT-29): 0.0853 µM; TGI (HT-29): 0.117 µM; GI50 (HeLa): 0.0564 µM; TGI (HeLa): 0.119 µM; GI50 [5]: 0.0538 µM; TGI [5]: 0.0897 µM
C/C=C1\NC(=O)[C@@H]2Cc3ccccc3CN2C(=O)[C@@H](C(C)C)NC(=O)[C@@H]([C@H](C)CC)NC(=O)[C@H](NC(=O)[C@H](NC(=O)[C@H](CCCN)NC(=O)[C@H]2CCCN2C(=O)[C@H](NC(=O)[C@@H](NC(=O)[C@@H](NC(=O)[C@H](NC(=O)CC[C@@H](C)CC)C(C)C)[C@@H](C)O)C(C)C)C(C)C)[C@H](C)CC)[C@H](C)OC(=O)[C@H](C(C)C)NC1=O	3.83	4.16	1.93	7.45	0.572	0.296	1.62	2.09	1.2	2.68	2.01	0.726	2.82	2.91	3.03	0.718	1.25	1.82	1.14	1.19	TGI (SK-BR-3): 1.9 µM; GI50 (SK-BR-3; read-out: GI50): 2.3 µM; TGI (SK-MEL-28): 1.93 µM; TGI (A549): 1.44 µM; GI50 (A549): 1.75 µM; GI50 (K562): 4.89 µM; TGI (K562): 4.26 µM
C/C=C1\NC(=O)[C@H](Cc2ccccc2)N(C)C(=O)[C@@H](C(C)C)NC(=O)[C@@H]([C@H](C)CC)NC(=O)[C@H](NC(=O)[C@H](NC(=O)[C@H](CCCN)NC(=O)[C@H]2CCCN2C(=O)[C@H](NC(=O)[C@@H](NC(=O)[C@@H](NC(=O)[C@H](NC(=O)CC[C@@H](C)CC)C(C)C)[C@@H](C)O)C(C)C)C(C)C)[C@H](C)CC)[C@H](C)OC(=O)[C@H](C(C)C)NC1=O	1.13	1.23	1.03	0.493	0.451	0.0768	1.35	1.19	0.999	1.41	2	0.22	0.386	0.431	0.486	0.318	0.311	0.305	0.781	0.936	GI50 [1]: 0.596 µM; GI50 ([1]; read-out: GI50): 0.862 µM; GI50 [2]: 0.642 µM; GI50 ([2]; read-out: GI50): 0.999 µM; TGI (SK-BR-3): 0.286 µM; GI50 (SK-BR-3; read-out: GI50): 0.324 µM; TGI (SK-MEL-28): 1.27 µM; TGI (A549): 1.13 µM; GI50 (A549): 1.3 µM; GI50 (K562): 2.14 µM; TGI (K562): 1.73 µM; GI50 (PANC-1): 1.92 µM; TGI (PANC-1): 2.1 µM; GI50 (HT-29): 0.274 µM; TGI (HT-29): 0.236 µM; GI50 (HeLa): 0.528 µM; TGI (HeLa): 0.766 µM; GI50 [5]: 1.11 µM; TGI [5]: 1.02 µM

Source: ChEMBL document CHEMBL1156597, “Structure-activity relationship of kahalalide F synthetic analogues” (J Med Chem, 2008)
